Entries after “also recorded” stand apart in the source; their conditions may differ. Where no end group is shown, it is not given here.
What was measured:
[1] = tested on: methylated H3K9 and H3K27 peptides; assay: Peptide microarray, chromodomain binding profile; parameters: species or system human
In short: (§1)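 Array of 467 unmodified and modified peptides (desalted, mass-spectrometry checked) printed in triplicate spots on glass slides and probed with chromodomain proteins. Signal intensities converted to z scores per chromodomain using all its intensities: z = (x − mean)/SD. Hierarchical clustering grouped chromodomains into three categories and peptides into six clusters by binding preference.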

H3K9me3 = conditions: read-out: Kd H3K9me3; reported Kd of CBX chromodomains; cited from earlier work
SUV91 chromodomain = assay: Peptide microarray binding, SUV91; parameters: species or system human
In short: as §1

| Substance | binding profile toward methylated H3K9 / H3K27 peptides (in words) [1] | Kd (H3K9me3) [µM] | binding to SUV91 chromodomain (in words) (SUV91 chromodomain) |
| --- | --- | --- | --- |
| CBX2: CBX2 chromodomain, GST fusion, cloned sequence 9-66 (EQVFAAECILSKRLRKGKLEYLVKWRGWSSKHNSWEPEENILDPRLLLAFQKKEHEKE; also: GST fusion, end not given here; UniProt Q14781 9-66, looked up, fragment) | binding to both methylated H3K9 and H3K27 was confirmed; also recorded: higher H3K27 signal intensity compared with those of H3K9 |  |  |
| CBX4: CBX4 chromodomain, GST fusion, cloned sequence 8-65 (EHVFAVESIEKKRIRKGRVEYLVKWRGWSPKYNTWEPEENILDPRLLIAFQNRERQEQ; also: GST fusion, end not given here; UniProt O00257 8-65, looked up, fragment) | binding to both methylated H3K9 and H3K27 was confirmed |  |  |
| CBX6: CBX6 chromodomain, GST fusion, cloned sequence 8-65 (ERVFAAESIIKRRIRKGRIEYLVKWKGWAIKYSTWEPEENILDSRLIAAFEQKERERE; also: GST fusion, end not given here; UniProt O95503 8-65, looked up, fragment) | binding to both methylated H3K9 and H3K27 was confirmed; also recorded: showed signals with di- and trimethylated peptides at both sites |  |  |
| CBX8: CBX8 chromodomain, GST fusion, cloned sequence 8-61 (ERVFAAEALLKRRIRKGRMEYLVKWKGWSQKYSTWEPEENILDARLLAAFEERE; also: GST fusion, end not given here; UniProt Q9HC52 8-61, looked up, fragment) | binding to both methylated H3K9 and H3K27 was confirmed; also recorded: showed signals with di- and trimethylated peptides at both sites |  |  |
| WT CBX1: WT CBX1 chromodomain, GST fusion, cloned sequence 20-73 | bound predominantly to all three methylated H3K9 peptides | 5 |  |
| [Ahx]AATASCLIC[K_Me3]YAA [methylated SIRT1 sequence] |  |  | showed binding |

Reference: paper PMC6221542 (Science Advances, 2018)
